Results taken from ChEMBL document CHEMBL3045743, “Synthesis and herbicidal activity of isoindoline-1,3-dione substituted benzoxazinone derivatives containing a carboxylic ester group” (J Agric Food Chem, 2009).

What was measured:
[1] = Phytotoxicity against Gossypium (cotton) assessed as growth inhibition at 300 g.a.i/ha pre-emergent application measured after 15 days by greenhouse crop selectivity assay; format: organism-based; conditions: in vivo, 300 g.a.i/ha, read-out: GI
Outline: (§1)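 Pre-emergence greenhouse crop selectivity test on pot-grown plants in clay soil (pH 6.5, 1.7% organic matter, 37.5% clay, CEC 12.9 cmol/kg). Stock solutions were diluted with water and applied at 300, 150, 75 or 37.5 g a.i./ha, in triplicate. After 15 days, phytotoxicity was scored visually against untreated controls as % crop growth inhibition, averaged over the triplicates.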

[2] = Phytotoxicity against Glycine max (soybean) assessed as growth inhibition at 75 g.a.i/ha pre-emergent application measured after 15 days by greenhouse crop selectivity assay; format: organism-based; conditions: in vivo, 75 g.a.i/ha, read-out: GI; outline: as §1
[3] = Phytotoxicity against Glycine max (soybean) assessed as growth inhibition at 300 g.a.i/ha pre-emergent application measured after 15 days by greenhouse crop selectivity assay; format: organism-based; conditions: in vivo, 300 g.a.i/ha, read-out: GI; outline: as §1
[4] = Phytotoxicity against Glycine max (soybean) assessed as growth inhibition at 150 g.a.i/ha pre-emergent application measured after 15 days by greenhouse crop selectivity assay; format: organism-based; conditions: in vivo, 150 g.a.i/ha, read-out: GI; outline: as §1
[5] = Phytotoxicity against Triticum aestivum (wheat) assessed as growth inhibition at 37.5 g.a.i/ha pre-emergent application measured after 15 days by greenhouse crop selectivity assay; format: organism-based; conditions: in vivo, 37.5 g.a.i/ha, read-out: GI; outline: as §1
Oryza sativa [6] = assay: Phytotoxicity against Oryza sativa (rice) assessed as growth inhibition at 75 g.a.i/ha pre-emergent application measured after 15 days by greenhouse crop selectivity assay; format: organism-based, L.; conditions: in vivo, other, 360 h; outline: as §1
Oryza sativa [7] = assay: Phytotoxicity against Oryza sativa (rice) assessed as growth inhibition at 37.5 g.a.i/ha pre-emergent application measured after 15 days by greenhouse crop selectivity assay; format: organism-based, L.; conditions: in vivo, other, 360 h; outline: as §1
Triticum aestivum = assay: Phytotoxicity against Triticum aestivum (wheat) assessed as growth inhibition at 150 g.a.i/ha pre-emergent application measured after 15 days by greenhouse crop selectivity assay; format: organism-based; conditions: in vivo, other, 360 h; outline: as §1

Row | SMILES | inhibition at 360 h [1] | inhibition at 360 h [2] | inhibition at 360 h [3] | inhibition at 360 h [4] | inhibition at 360 h [5] | growth inhibition (GI) (Oryza sativa [6]) | growth inhibition (GI) (Oryza sativa [7]) | growth inhibition (GI) (Triticum aestivum)
1 | COC(=O)C(C)N1C(=O)C(C)Oc2cc(F)c(N3C(=O)C4=C(CCCC4)C3=O)cc21 (centres undefined) | > 10% |  |  |  |  |  |  | 
2 | C#CCN1C(=O)COc2cc(F)c(N3C(=O)C4=C(CCCC4)C3=O)cc21 [FLUMIOXAZIN] | > 10% | > 10% | > 10% | > 10% | > 10% |  |  | 
3 | CCOC(=O)C(CC)N1C(=O)C(C)Oc2cc(F)c(N3C(=O)C4=C(CCCC4)C3=O)cc21 (centres undefined) |  |  |  |  |  | Not Active | Not Active | Not Active
